B1: tRNA (parent)
chain: GUUCCGUUGGCGUAAUGGUAACGCGUCUCCCUCCUAAGGAGAAGACUGCGGGUUCGAGUCCCGUACGGAACG

The results in this text go back to the RNAGym collection of RNA variant scans (doi:10.1038/s41586-018-0170-7).

The variants in the data set derive from B1. Kind of data set: yeast fitness, log relative to wild type (ln ratio); higher = fitter; tRNA-Arg(CCU), competitive growth, 37 C, 1 M NaCl. The method, boiled down:
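BY4742 cells without the chromosomal tRNA-Arg(CCU) gene carried a combinatorial variant library on a HIS3 centromeric plasmid, from two independent transformations. After 4 generations in SC-HIS at 30 °C, pools spent ~6.5 generations (~26.5 h) in SC-HIS 1M NaCl at 37 °C, giving three outputs per input, and 125 bp paired-end Illumina reads counted the variants. Fitness is the natural log of each genotype's generations over the wild type's, with generations taken as OD-scaled log2 output/input frequency weighted by inverse variance across replicates.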
As to U2G G6A A43C A70U, the “yeast fitness (ln)” value is -0.14.
Next, U2G G6A A43C A70G: -0.0939; U2G C27U A43C C66A A69G C71U: -0.355.
In the case of U2G C27U C46U C66U C71U, the “yeast fitness (ln)” value is -0.214.
For the variant U2G C66A A69G C71U, the “yeast fitness (ln)” value is -0.145.
For U2G G6A A43C C66A A69G A70G C71U, the “yeast fitness (ln)” value was -0.154.
Next, U2G G6A C27U C46U A69G A70U: -0.133; U2G G6A C27U C46U A69G A70G: -0.174.
On to U2G G6A C27U A43C C66U A70G C71U, for which the “yeast fitness (ln)” value was -0.29.
As to U2G C27U A43C C66A C71U, the “yeast fitness (ln)” value was -0.238.
For U2G G6A A43C C66U the value was -0.0762; for U2G C46U C66A C71U, -0.0426.
For the variant U2G G6A C27U A43C A70U C71U, the “yeast fitness (ln)” value was -0.242.
Consider U2G C27U A69G A70U, for which the “yeast fitness (ln)” value was -0.0281.
Next, U2G C27U A69G A70G: -0.217; U2G C66A A70U C71U: -0.0556.
Next, U2G G6A C27U A43C A70G C71U: -0.221; U2G G6A A43C C66U A70G: -0.147.
As for U2G G6A A43C C66U A70U, the “yeast fitness (ln)” value is -0.0213.
Consider U2G G6A C27U A70U, for which the “yeast fitness (ln)” value is -0.283.
Consider U2G G6A C27U A70G, for which the “yeast fitness (ln)” value was -0.112.
As to U2G G6A A43C C46U, the “yeast fitness (ln)” value was -0.0442.
For U2G C66U A69G A70G, the “yeast fitness (ln)” value is -0.151.
For U2G C66U A69G A70U, the “yeast fitness (ln)” value is -0.285.
On to U2G C27U C46U C66A A70U, for which the “yeast fitness (ln)” value is -0.143.
For the variant U2G C27U C46U C66A A70G, the “yeast fitness (ln)” value is -0.0963.
On to U2G C27U C66A A69G A70G C71U, for which the “yeast fitness (ln)” value is -0.247.
Next, U2G G6A A43C A70G C71U: -0.18; U2G G6A A70U: -0.0249; U2G G6A A70G: -0.114.
Next, U2G G6A A43C C46U C66U C71U: -0.212; U2G G6A A43C C46U A69G A70U C71U: -0.347.
Turning to U2G C27U A43C C66A A70U C71U, the “yeast fitness (ln)” value is -0.319.
Next, U2G C27U C66A A69G C71U: -0.197.
Take U2G G6A C27U A43C C71U: the “yeast fitness (ln)” value is -0.197.
For U2G C27U C66A the value was -0.0584.
Consider U2G C27U C66U, for which the “yeast fitness (ln)” value was -0.0998.
With U2G G6A A43C C46U A70G, the “yeast fitness (ln)” value is -0.148.
Regarding U2G G6A A43C C46U A70U, the “yeast fitness (ln)” value is -0.261.
Take U2G C27U C46U C66A A70U C71U: the “yeast fitness (ln)” value is -0.134.
For U2G G6A A43C C46U A69G A70G the value was -0.169; for U2G G6A A43C C46U A69G A70U, -0.123; for U2G C27U A43C C46U C66A A69G A70G, -0.21.
U2G C27U A43C C46U C66A A69G A70U: the “yeast fitness (ln)” value was -0.175.
On to U2G G6A C27U, for which the “yeast fitness (ln)” value is -0.0425.
For U2G C46U C66A A69G A70U C71U the value was -0.34; for U2G G6A C27U A43C C46U C66A C71U, -0.283; for U2G G6A C27U A43C C66U, -0.113.
Consider U2G G6A C27U A43C C66A, for which the “yeast fitness (ln)” value is -0.237.
For U2G C27U A43C C66U A69G A70U C71U the value was -0.42.
On to U2G G6A C27U A43C C46U C66A A70U C71U, for which the “yeast fitness (ln)” value is -0.331.
As to U2G C27U C46U C66A A69G A70G, the “yeast fitness (ln)” value was -0.163.
Regarding U2G C27U C46U C66A A69G A70U, the “yeast fitness (ln)” value is -0.0493.
Turning to U2G G6A C27U A43C C46U C66U A69G, the “yeast fitness (ln)” value is -0.415.
As to U2G C27U C66U A70G C71U, the “yeast fitness (ln)” value is -0.21.
For U2G C27U A43C C66U A70U the value was -0.205.
On to U2G C27U A43C C66U A70G, for which the “yeast fitness (ln)” value is -0.257.
Regarding U2G G6A A43C C46U C66A A70G C71U, the “yeast fitness (ln)” value is -0.139.
Next, U2G C27U C66A A70U C71U: -0.195.
As to U2G C27U A43C C46U C71U, the “yeast fitness (ln)” value is -0.0621.
Take U2G G6A A43C C46U C66U A69G A70U C71U: the “yeast fitness (ln)” value was -0.379.
As to U2G G6A A43C C46U C66A A69G A70U C71U, the “yeast fitness (ln)” value was -0.381.
Next, U2G C27U A70U: -0.0184; U2G C27U A70G: -0.136; U2G G6A A43C C66A C71U: -0.347.
Next, U2G C27U A43C C66A A70G C71U: -0.257; U2G G6A C27U A43C C46U: -0.0569; U2G C27U C46U: -0.0742.
Consider U2G C66A A69G A70G C71U, for which the “yeast fitness (ln)” value was -0.152.
Turning to U2G C27U C66U A69G, the “yeast fitness (ln)” value is -0.231.
Consider U2G G6A A43C C46U C66A A70G, for which the “yeast fitness (ln)” value is -0.169.
For U2G G6A A43C C46U C66A A70U the value was -0.0808; for U2G C27U A43C C46U C66U A69G, -0.231.
Take U2G G6A C27U A43C C66U A70G: the “yeast fitness (ln)” value is -0.223.
In the case of U2G G6A C27U A43C C66U A70U, the “yeast fitness (ln)” value is -0.0534.
Next, U2G C27U C46U C66A: -0.0734; U2G C27U C46U C66U: -0.0703; U2G C27U A69G A70U C71U: -0.518.
As for U2G C27U C46U C66A A70G C71U, the “yeast fitness (ln)” value is -0.228.
For U2G C27U C46U A69G A70U C71U the value was -0.563; for U2G C27U A43C C46U C66A C71U, -0.182.
U2G G6A A43C C66U A69G A70G C71U: the “yeast fitness (ln)” value is -0.304.
Consider U2G C27U C66U A69G C71U, for which the “yeast fitness (ln)” value is -0.282.
